From ChEMBL document CHEMBL1140794, “Discovery of 3-aryl-3-methyl-1H-quinoline-2,4-diones as a new class of selective 5-HT6 receptor antagonists” (Bioorg Med Chem Lett, 2008) come the findings set out here.

Test [1] concerns the target T1, 5-hydroxytryptamine receptor 6 (Homo sapiens, UniProt P50406). The experiment in a line: Displacement of [3H]LSD from human cloned 5HT6 receptor expressed in HEK293 cells. It is filed as cell-based. On the technique in general: Loss of bound radioactivity is the signal in a displacement assay; it reports binding, not function.
Test [2] deals with T2, 5-hydroxytryptamine receptor 1A (Homo sapiens, UniProt P08908).
T2 sequence (P08908 whole entry): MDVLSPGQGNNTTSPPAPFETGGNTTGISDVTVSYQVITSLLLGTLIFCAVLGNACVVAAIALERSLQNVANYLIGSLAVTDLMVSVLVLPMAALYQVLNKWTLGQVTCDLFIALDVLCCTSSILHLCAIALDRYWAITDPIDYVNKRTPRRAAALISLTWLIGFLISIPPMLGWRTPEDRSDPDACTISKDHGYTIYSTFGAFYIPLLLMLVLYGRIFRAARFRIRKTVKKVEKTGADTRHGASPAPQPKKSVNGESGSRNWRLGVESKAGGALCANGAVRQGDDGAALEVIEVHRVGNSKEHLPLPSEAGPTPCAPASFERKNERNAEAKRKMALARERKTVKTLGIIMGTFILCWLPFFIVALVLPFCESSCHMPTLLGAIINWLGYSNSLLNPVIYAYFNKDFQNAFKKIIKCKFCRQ
Briefly: Displacement of [3H]8-OH-DPAT from human cloned 5HT1A receptor.

For a further test, the target named is D(2) dopamine receptor (Homo sapiens, UniProt P14416). Briefly: Displacement of [3H]spiperone from human cloned dopamine D2 receptor.
Chain of D(2) dopamine receptor (P14416 whole entry): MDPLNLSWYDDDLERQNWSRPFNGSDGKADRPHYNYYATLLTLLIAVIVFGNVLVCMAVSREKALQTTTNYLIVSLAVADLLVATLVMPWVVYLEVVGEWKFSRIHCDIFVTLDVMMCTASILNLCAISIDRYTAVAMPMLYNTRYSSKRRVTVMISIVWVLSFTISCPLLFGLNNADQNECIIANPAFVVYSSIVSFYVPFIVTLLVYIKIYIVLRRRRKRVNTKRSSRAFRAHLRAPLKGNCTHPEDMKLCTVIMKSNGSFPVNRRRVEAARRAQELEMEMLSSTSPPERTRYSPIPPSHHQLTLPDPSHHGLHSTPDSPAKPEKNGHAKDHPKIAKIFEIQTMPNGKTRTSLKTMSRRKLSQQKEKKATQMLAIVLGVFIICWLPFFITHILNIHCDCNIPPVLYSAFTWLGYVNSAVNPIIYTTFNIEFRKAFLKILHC
For a further test, the target named is D(1A) dopamine receptor (Homo sapiens, UniProt P21728). Briefly: Displacement of [3H]SCH-23390 from human cloned dopamine D1 receptor.
Chain of D(1A) dopamine receptor (P21728 whole entry): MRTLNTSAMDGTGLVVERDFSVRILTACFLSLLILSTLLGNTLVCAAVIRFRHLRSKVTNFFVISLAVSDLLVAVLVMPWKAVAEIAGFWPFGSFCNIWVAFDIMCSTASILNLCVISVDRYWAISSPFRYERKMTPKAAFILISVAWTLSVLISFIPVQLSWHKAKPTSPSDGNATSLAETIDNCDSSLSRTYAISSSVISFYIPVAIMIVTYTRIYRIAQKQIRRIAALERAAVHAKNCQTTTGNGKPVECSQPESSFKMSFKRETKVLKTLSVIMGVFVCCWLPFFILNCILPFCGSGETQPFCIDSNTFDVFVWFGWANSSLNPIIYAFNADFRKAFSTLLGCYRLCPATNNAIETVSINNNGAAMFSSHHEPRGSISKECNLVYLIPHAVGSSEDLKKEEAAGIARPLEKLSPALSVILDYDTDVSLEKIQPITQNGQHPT
Test [3] concerns the target T3, 5-hydroxytryptamine receptor 2C (Homo sapiens, UniProt P28335).
T3 sequence (P28335 whole entry): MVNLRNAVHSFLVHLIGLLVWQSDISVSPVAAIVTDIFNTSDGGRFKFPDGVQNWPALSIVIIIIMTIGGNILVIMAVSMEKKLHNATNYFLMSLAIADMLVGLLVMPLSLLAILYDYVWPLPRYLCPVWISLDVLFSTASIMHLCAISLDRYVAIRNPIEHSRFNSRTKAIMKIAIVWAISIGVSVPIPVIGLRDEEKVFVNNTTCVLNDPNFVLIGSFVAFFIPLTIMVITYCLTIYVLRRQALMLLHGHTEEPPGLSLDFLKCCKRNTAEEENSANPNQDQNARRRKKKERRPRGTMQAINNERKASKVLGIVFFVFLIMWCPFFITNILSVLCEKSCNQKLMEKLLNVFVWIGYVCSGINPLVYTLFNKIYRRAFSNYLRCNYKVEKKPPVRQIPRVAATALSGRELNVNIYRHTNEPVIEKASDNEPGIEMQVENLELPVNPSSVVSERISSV
Briefly: Displacement of [3H]mesulergine from human cloned 5HT2C receptor.

Test [4] deals with 5-hydroxytryptamine receptor 7 (Homo sapiens, UniProt P34969). Briefly: Displacement of [3H]LSD from human cloned 5HT7 receptor.
Chain of 5-hydroxytryptamine receptor 7 (P34969 whole entry): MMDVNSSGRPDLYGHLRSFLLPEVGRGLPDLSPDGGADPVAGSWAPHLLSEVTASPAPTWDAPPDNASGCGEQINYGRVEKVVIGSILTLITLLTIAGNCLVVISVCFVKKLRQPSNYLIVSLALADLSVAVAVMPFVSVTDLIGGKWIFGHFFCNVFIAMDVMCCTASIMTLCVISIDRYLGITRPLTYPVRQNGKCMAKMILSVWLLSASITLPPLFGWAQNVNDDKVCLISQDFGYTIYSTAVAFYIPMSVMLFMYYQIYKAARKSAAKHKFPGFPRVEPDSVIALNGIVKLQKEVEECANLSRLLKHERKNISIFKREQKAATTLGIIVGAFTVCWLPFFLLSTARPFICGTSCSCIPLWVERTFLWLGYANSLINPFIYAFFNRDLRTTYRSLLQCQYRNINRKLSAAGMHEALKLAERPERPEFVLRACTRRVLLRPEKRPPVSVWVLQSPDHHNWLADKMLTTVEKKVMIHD
The target in another test is T4, D(4) dopamine receptor (Homo sapiens, UniProt P21917).
T4 sequence (P21917 whole entry): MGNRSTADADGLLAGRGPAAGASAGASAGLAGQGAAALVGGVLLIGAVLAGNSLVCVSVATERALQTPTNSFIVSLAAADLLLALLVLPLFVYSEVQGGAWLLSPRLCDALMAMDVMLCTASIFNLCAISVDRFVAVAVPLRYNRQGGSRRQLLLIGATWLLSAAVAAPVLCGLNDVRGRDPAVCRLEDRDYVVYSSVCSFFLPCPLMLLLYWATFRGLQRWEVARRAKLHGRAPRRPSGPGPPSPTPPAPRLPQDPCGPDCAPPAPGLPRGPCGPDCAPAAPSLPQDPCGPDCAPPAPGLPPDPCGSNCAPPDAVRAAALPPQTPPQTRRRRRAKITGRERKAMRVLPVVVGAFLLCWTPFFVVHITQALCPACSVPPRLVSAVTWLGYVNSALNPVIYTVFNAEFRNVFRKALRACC
The experiment in a line: Displacement of [3H]spiperone from human cloned dopamine D4 receptor.

In another test the target is D(3) dopamine receptor (Homo sapiens, UniProt P35462). Briefly: Displacement of [3H]spiperone from human cloned dopamine D3 receptor.
Chain of D(3) dopamine receptor (P35462 whole entry): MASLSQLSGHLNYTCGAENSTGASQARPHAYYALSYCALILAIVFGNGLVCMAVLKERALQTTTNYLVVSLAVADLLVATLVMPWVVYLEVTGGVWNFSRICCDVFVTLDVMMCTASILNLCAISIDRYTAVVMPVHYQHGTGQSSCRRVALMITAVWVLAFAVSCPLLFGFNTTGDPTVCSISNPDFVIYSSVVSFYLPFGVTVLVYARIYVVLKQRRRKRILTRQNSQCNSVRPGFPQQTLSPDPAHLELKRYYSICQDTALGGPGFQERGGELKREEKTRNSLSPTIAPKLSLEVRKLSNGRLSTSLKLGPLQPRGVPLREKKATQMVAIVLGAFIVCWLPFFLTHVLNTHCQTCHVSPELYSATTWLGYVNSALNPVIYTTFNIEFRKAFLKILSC
The target in test [5] is 5-hydroxytryptamine receptor 2A (Homo sapiens, UniProt P28223). Briefly: Displacement of [3H]ketanserin from human cloned 5HT2A receptor.
Chain of 5-hydroxytryptamine receptor 2A (P28223 whole entry): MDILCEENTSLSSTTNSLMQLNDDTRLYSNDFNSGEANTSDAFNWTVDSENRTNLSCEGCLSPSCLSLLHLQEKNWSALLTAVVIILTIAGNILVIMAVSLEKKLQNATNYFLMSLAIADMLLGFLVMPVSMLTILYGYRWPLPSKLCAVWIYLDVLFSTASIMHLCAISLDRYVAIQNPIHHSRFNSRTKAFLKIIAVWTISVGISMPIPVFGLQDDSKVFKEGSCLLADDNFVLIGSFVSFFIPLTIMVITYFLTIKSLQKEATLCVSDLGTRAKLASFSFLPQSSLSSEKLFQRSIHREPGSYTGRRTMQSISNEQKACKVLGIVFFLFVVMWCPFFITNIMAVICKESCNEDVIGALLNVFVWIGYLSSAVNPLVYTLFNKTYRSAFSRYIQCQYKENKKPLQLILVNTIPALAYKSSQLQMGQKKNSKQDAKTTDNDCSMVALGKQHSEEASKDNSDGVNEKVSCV
The target in test [6] is T1, 5-hydroxytryptamine receptor 6. The experiment in a line: Antagonist activity at human cloned 5HT6 receptor expressed in HeLa cells assessed as inhibition of 5-HT-stimulated cAMP accumulation after 20 mins by enzyme-immunoassay. It is filed as functional, cell-based. The method in brief: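 […] and test compounds were added to HBSS (pH 7.4) containing 1 mM MgCl₂, 1 mM CaCl₂ and 1-methyl-3-isobutylxanthine (IBMX) at 100. After 20 min at 37 °C, intracellular cAMP was measured by enzyme immunoassay. Compounds that inhibited 5-HT-stimulated cAMP accumulation were classed as antagonists.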

T1 sequence (P50406 whole entry): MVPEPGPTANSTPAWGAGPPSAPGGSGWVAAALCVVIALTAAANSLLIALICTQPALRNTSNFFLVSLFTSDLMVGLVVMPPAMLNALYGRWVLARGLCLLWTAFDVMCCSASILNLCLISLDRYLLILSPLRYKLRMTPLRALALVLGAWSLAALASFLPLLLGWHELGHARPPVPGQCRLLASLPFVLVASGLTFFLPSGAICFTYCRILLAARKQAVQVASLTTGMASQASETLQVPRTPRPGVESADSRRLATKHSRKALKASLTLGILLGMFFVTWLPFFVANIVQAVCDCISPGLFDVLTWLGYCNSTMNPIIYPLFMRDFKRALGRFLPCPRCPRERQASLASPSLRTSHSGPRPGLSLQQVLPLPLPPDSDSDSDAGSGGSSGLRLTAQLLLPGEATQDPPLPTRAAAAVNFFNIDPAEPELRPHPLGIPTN

Consider `COc1cc(Br)c2c(c1)NC(=O)C(C)(c1ccccc1)C2=O` (stereo not drawn), for which affinity in test [1] was put at a Ki of 73.2 nM. That is a double-digit nanomolar value.

In turn, `CN(C)c1cc(Cl)c2c(c1)NC(=O)C(C)(c1ccccc1)C2=O` (stereo not drawn) displayed a Ki in test [1] of 715 nM.

`CC1(c2ccc(Cl)cc2)C(=O)Nc2cc(Cl)cc(Cl)c2C1=O` (stereo not drawn): the Ki in test [1] worked out at 877 nM. This Ki and that of the compound before are within 1.5-fold of each other.

In [1], `CC1(c2ccccc2)C(=O)Nc2cc(Br)cc(Br)c2C1=O` (stereo not drawn) returned a Ki of 197 nM.

For the compound `CN(C)c1ccc(C2(C)C(=O)Nc3cc(Cl)cc(Cl)c3C2=O)cc1` (stereo not drawn), affinity in test [1] was put at a Ki of 346 nM.

In turn, `CC1(c2ccc(I)cc2)C(=O)Nc2cc(Cl)cc(Cl)c2C1=O` (stereo not drawn) gave a Ki in test [1] of 952 nM.

As for `CCNc1ccc(C2(C)C(=O)Nc3cc(Cl)cc(Cl)c3C2=O)cc1` (stereo not drawn), in test [1], the Ki worked out at 28.3 nM.

Take `CC1(c2cccc(OCc3ccccc3)c2)C(=O)Nc2cc(Cl)cc(Cl)c2C1=O` (stereo not drawn): the Ki in test [2] was 170 nM; on D(2) dopamine receptor, greater than 10000 nM; in test [1], 82.4 nM; on D(1A) dopamine receptor, 120 nM; in test [3], greater than 10000 nM; in [4], 600 nM. For the same compound, the figures for the Ki (at D(4) dopamine receptor; at D(3) dopamine receptor; in test [5]) were greater than 10000 nM, greater than 10000 nM and 720 nM, respectively.

In test [1], `COc1ccc(C2(C)C(=O)Nc3cc(Cl)cc(Cl)c3C2=O)cc1[N+](=O)[O-]` (stereo not drawn) gave a Ki greater than 1000 nM.

The compound `CC1(c2ccccc2)C(=O)Nc2cc(Cl)c(Cl)cc2C1=O` (stereo not drawn) displayed a Ki in [1] greater than 1000 nM.

Regarding `CC1(c2ccccc2)C(=O)Nc2c(Br)cc(Br)cc2C1=O` (stereo not drawn), the Ki in test [1] was greater than 1000 nM.

Consider `COc1ccc(C2(C)C(=O)Nc3cc(Cl)cc(Cl)c3C2=O)cc1` (stereo not drawn), for which affinity in [1] was put at a Ki of 147 nM.

As for `CC1(c2ccc(O)c([N+](=O)[O-])c2)C(=O)Nc2cc(Cl)cc(Cl)c2C1=O` (stereo not drawn), in test [1], the Ki was greater than 1000 nM.

As to `CC1(c2ccc(O)cc2)C(=O)Nc2cc(Cl)cc(Cl)c2C1=O` (stereo not drawn), the Ki is greater than 10000 nM in test [2]; greater than 10000 nM at D(2) dopamine receptor; 12.3 nM in test [1]; greater than 10000 nM at D(1A) dopamine receptor; greater than 10000 nM in [3]; greater than 10000 nM in [4]. Besides, the Ki (on D(4) dopamine receptor; at D(3) dopamine receptor; in test [5]) was greater than 10000 nM throughout. Besides, the IC50 in test [6] is 615 nM.

Take `CC1(c2ccc(N)cc2)C(=O)Nc2cc(Cl)cc(Cl)c2C1=O` (stereo not drawn): the affinity in test [1] corresponds to a Ki of 156 nM.

As for `CC1(c2ccc(O)c(Br)c2)C(=O)Nc2cc(Cl)cc(Cl)c2C1=O` (stereo not drawn), the Ki in test [1] amounted to 77.5 nM.

In [1], `COc1ccc([C@]2(C)C(=O)Nc3cc(Cl)cc(Cl)c3C2=O)cc1` returned a Ki of 293 nM.

In [1], `COc1ccc([C@@]2(C)C(=O)Nc3cc(Cl)cc(Cl)c3C2=O)cc1` came in with a Ki of 893 nM.

In test [1], `CC1(c2ccccc2)C(=O)Nc2ccccc2C1=O` (stereo not drawn) yielded a Ki greater than 1000 nM.

`CNc1ccc(C2(C)C(=O)Nc3cc(Cl)cc(Cl)c3C2=O)cc1` (stereo not drawn): the Ki in test [1] stood at 257 nM.

In test [1], `CCN(CC)c1ccc(C2(C)C(=O)Nc3cc(Cl)cc(Cl)c3C2=O)cc1` (stereo not drawn) came in with a Ki of 9.2 nM.

As for `CC1(c2ccc(OCc3ccccc3)c(Br)c2)C(=O)Nc2cc(Cl)cc(Cl)c2C1=O` (stereo not drawn), the Ki in [1] was greater than 1000 nM.

Compound `CC1(c2ccccc2)C(=O)Nc2cc(Cl)ccc2C1=O` (stereo not drawn) displayed a Ki in test [1] greater than 1000 nM.

Regarding `COc1cc(Cl)c2c(c1)NC(=O)C(C)(c1ccccc1)C2=O` (stereo not drawn), in test [1], the affinity corresponds to a Ki of 345 nM. That is a sub-micromolar value.

`CC1(c2ccc(Br)cc2)C(=O)Nc2cc(Cl)cc(Cl)c2C1=O` (stereo not drawn): the affinity in [1] corresponds to a Ki of 304 nM.

As to `CC1(c2cccc(O)c2)C(=O)Nc2cc(Cl)cc(Cl)c2C1=O` (stereo not drawn), the Ki in test [2] was greater than 10000 nM; at D(2) dopamine receptor it was greater than 10000 nM; in [1], 30.1 nM; on D(1A) dopamine receptor it was 1810 nM; in test [3] it was greater than 10000 nM; in test [4], greater than 10000 nM. Further, the Ki (on D(4) dopamine receptor; at D(3) dopamine receptor; in test [5]) was greater than 10000 nM in each case.

With `CC1(c2ccc([N+](=O)[O-])cc2)C(=O)Nc2cc(Cl)cc(Cl)c2C1=O` (stereo not drawn), the Ki in test [1] was greater than 1000 nM.

Consider `COc1cc2c(c(OC)c1)C(=O)C(C)(c1ccccc1)C(=O)N2` (stereo not drawn), for which, in [1], the affinity, expressed as Ki, was 728 nM.

`COc1ccc(NS(=O)(=O)c2sc3ccc(Cl)cc3c2C)cc1N1CCNCC1`: the Ki at D(2) dopamine receptor is 460 nM; on D(1A) dopamine receptor, 120 nM; in test [3], 530 nM; at D(4) dopamine receptor, 130 nM; in test [5], 1740 nM.

In test [1], `CNc1cc(NS(=O)(=O)c2ccc(N)cc2)cc(NC)n1` had a Ki of 512 nM.

For `CC1(c2ccccc2)C(=O)Nc2cc(Cl)cc(Cl)c2C1=O` (racemic), the Ki in test [2] was greater than 10000 nM; at D(2) dopamine receptor, greater than 10000 nM; in test [1], 54.7 nM; on D(1A) dopamine receptor it was greater than 10000 nM; in [3] it was greater than 10000 nM; in test [4] it was greater than 10000 nM. The inhibitory constant (Ki) (at D(4) dopamine receptor; at D(3) dopamine receptor; in test [5]) was greater than 10000 nM each time.

What is called Ki is the equilibrium dissociation constant of an inhibitor or competing ligand from its target. A lower Ki goes with higher affinity. What is called IC50 is the concentration that inhibits the measured activity by half.
